Experimental data from ChEMBL document CHEMBL1145181, “Heterocyclic and phenyl double-bond-locked combretastatin analogues possessing potent apoptosis-inducing activity in HL60 and in MDR cell lines” (J Med Chem, 2005).
Where “and” joins values, the source holds several entries; their conditions need not be identical. Equal entries are not always repeated.

What was measured:
[1] = test system: HL-60; assay: Percentage of apoptotis inhibition at 2 uM concentration was determined in HL60 cells in the presence of Z-LEHD-fmk inhibitor; assay type: functional, Homo sapiens; parameters: scale not given: the % may be the effect or the level left
How it was run: (§1)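 HL60 cells (2 × 10^5) were pretreated for 2 h with Fas-blocking MoAb ZB4 or with caspase-9 inhibitor Z-LEHD-fmk (5 µM) before compound was added. Apoptosis was scored at 48 h by acridine orange/ethidium bromide morphology and expressed as percent inhibition.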

[2] = test system: HL-60; assay: Concentration to induce apoptosis in 50% cells was determined in HL60 cells; assay type: functional, cell-based; settings: Homo sapiens
[3] = test system: K562; assay: Concentration to induce apoptosis in 50% cells was determined in K562ADR cell lines; assay type: functional, cell-based; settings: Homo sapiens
[4] = Inhibitory concentration against HL60R cell lines; assay type: functional, cell-based, Homo sapiens; settings: hl-60
How it was run: (§2)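 Leukemia cells grown in RPMI 1640 with 10% FCS, penicillin, streptomycin and 2 mM L-glutamine at 37 °C, 5% CO2. Compounds from 20 mM DMSO stocks, final DMSO ≤0.5%. 2 × 10^5 cells in 1 mL were exposed to a range of concentrations for 48 h. Viable cells were counted by trypan blue on a hemocytometer and expressed as percent of control proliferation.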

[5] = test system: HuT78; assay: Percentage of apoptotis in HUT78B1 cells after 48 h of exposure at 2 uM concentration; assay type: functional, Homo sapiens
How it was run: (§3)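 HUT78 (Fas-expressing) and HUT78B1 (nonfunctional death-domain-deleted Fas) cells were exposed to compound for 48 h. Apoptosis was scored morphologically by fluorescence microscopy after acridine orange/ethidium bromide staining, based on chromatin condensation and apoptotic bodies.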

[6] = test system: HL-60; assay: Percentage of mitosis after 8 hr exposure of HL60 cells at 2 uM; assay type: functional, Homo sapiens
How it was run: (§4)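 HL60 cells were exposed to compound for 8 h. Mitotic cells were then counted by fluorescence microscopy after acridine orange and ethidium bromide staining.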

[7] = test system: HL-60; assay: Percentage of apoptotis inhibition at 2 uM concentration was determined in HL60 cells in the presence of Fas-blocking monoclonal antibody; assay type: functional, Homo sapiens; parameters: scale not given: the % may be the effect or the level left; how it was run: as §1
[8] = test system: K562; assay: Concentration to induce apoptosis in 50% cells was determined in K562 cell lines; assay type: functional, cell-based; settings: Homo sapiens
[9] = Therapeutic index (IC90/percentage of CFUGEMM inhibition) value after 14 days for bone marrow cells treated with compound at IC90; assay type: cell-based; settings: human, 336 h
[10] = test system: HL-60; assay: Inhibitory concentration to inhibit cell growth 50% was determined in HL60 cells; assay type: functional, cell-based; settings: Homo sapiens; how it was run: as §2
[11] = test system: HuT78; assay: Percentage of apoptotis was determined in HUT78 cells after 48 h of exposure at 2 uM concentration; assay type: functional, Homo sapiens; how it was run: as §3
[12] = test system: K562; assay: Inhibitory concentration against K562ADR cell lines; assay type: functional, cell-based; settings: Homo sapiens; how it was run: as §2
[13] = test system: HL-60; assay: Concentration to induce apoptosis in 50% cells was determined in HL60R cell lines; assay type: functional, cell-based; settings: Homo sapiens
[14] = test system: Osteoclast-like; assay: Percentage of CFU-GEMM inhibition value after 14 days for bone marrow cells treated with compound at IC90; assay type: functional, Homo sapiens
[15] = Percentage of apoptotis in HUT78 cells after 48 h of exposure at 2 uM concentration; assay type: functional, Homo sapiens; settings: in the assay text read “at IC90 concentration” for “at 2 uM concentration”; how it was run: as §3
[16] = test system: HL-60; assay: Percentage of apoptotis inhibition at 0.3 uM concentration was determined in HL60 cells in the presence of Z-LEHD-fmk inhibitor; assay type: functional, Homo sapiens; parameters: scale not given: the % may be the effect or the level left; how it was run: as §1
[17] = Concentration required to inhibit cell growth 50% was determined in HL60R cell lines; assay type: functional, cell-based, Homo sapiens; how it was run: as §2
[18] = test system: K562; assay: Concentration required to inhibit cell growth 50% was determined in K562ADR cell lines; assay type: functional, cell-based; settings: Homo sapiens; how it was run: as §2
[19] = test system: Osteoclast-like; assay: Percentage of CFU-GEMM inhibition after 14 days for bone marrow cells treated with compound at IC90; assay type: functional, Homo sapiens
[20] = test system: HL-60; assay: Percentage of mitosis after 8 hr exposure of HL60 cells to the compound at 1 uM; assay type: functional, Homo sapiens; how it was run: as §4
[21] = test system: HL-60; assay: Percentage of apoptotis inhibition at 0.3 uM concentration was determined in HL60 cells in the presence of Fas-blocking monoclonal antibody; assay type: functional, Homo sapiens; parameters: scale not given: the % may be the effect or the level left; how it was run: as §1
[22] = test system: HL-60; assay: Percentage of apoptotis inhibition at 0.5 uM concentration was determined in HL60 cells in the presence of Fas-blocking monoclonal antibody; assay type: functional, Homo sapiens; parameters: scale not given: the % may be the effect or the level left; how it was run: as §1
[23] = test system: HL-60; assay: Apoptotic concentration to induce apoptosis in 50% cells was determined in HL60R cell lines; assay type: functional, cell-based; settings: Homo sapiens
[24] = test system: HL-60; assay: Percentage of apoptotis inhibition at 0.5 uM concentration was determined in HL60 cells in the presence of Z-LEHD-fmk inhibitor; assay type: functional, Homo sapiens; parameters: scale not given: the % may be the effect or the level left; how it was run: as §1
[25] = test system: HL-60; assay: Percentage of mitosis after 8 hr exposure of HL60 cells to the compound at 2.5 nM; assay type: functional, Homo sapiens; how it was run: as §4

Compound `COc1ccc([C@H]2ON=C(S(=O)(=O)c3ccccc3)[C@@H]2c2cc(OC)c(OC)c(OC)c2)cc1O` has an Activity [1] of 71.5%, an AC50 [2] of 2 µM and an AC50 [3] of 8 µM. For the same compound, the IC50 [4] was 3 µM and 1 µM, the Activity [5] was 46% and the Activity [6] was 18%. For the same compound, the Activity [7] was 25%, the AC50 [8] was 2 µM and the Ratio [9] was 2.1. For the same compound, the IC50 [10] was 0.9 µM, the Activity [11] was 70% and the IC50 [12] was 2 µM. For the same compound, the AC50 [13] was 5 µM and the CFU-GEMM [14] was 42%.

Compound `COc1ccc([C@@H]2ON=C(C)[C@@H]2c2cc(OC)c(OC)c(OC)c2)cc1O` has an AC50 [2] of 3.5 µM and an IC50 [10] of 2 µM.

In the case of `COc1ccc(-c2ccc(-c3cc(OC)c(OC)c(OC)c3)cc2)cc1O`, the AC50 [2] is reported as 35 µM and the IC50 [10] is reported as 30 µM.

`COc1ccc(-c2cccnc2-c2cc(OC)c(OC)c(OC)c2)cc1O` showed an AC50 [2] of 0.6 µM and an IC50 [10] of 0.3 µM.

Work on `COc1ccc(-c2ccccc2-c2cc(OC)c(OC)c(OC)c2)cc1O` yielded an AC50 [2] of 30 µM and an IC50 [10] of 20 µM.

In the case of `COc1ccc(-c2cccc(-c3cc(OC)c(OC)c(OC)c3)c2)cc1O`, the AC50 [2] is reported as 22 µM and the IC50 [10] is reported as 12 µM.

For `COc1ccc(-c2cc(-c3cc(OC)c(OC)c(OC)c3)on2)cc1O`, the AC50 [2] was 4 µM and the IC50 [10] was 3 µM.

With `COc1ccc(C2=NOC(c3cc(OC)c(OC)c(OC)c3)C2)cc1O` (configuration not stated) the AC50 [2] was 2.2 µM and the IC50 [10] was 1.5 µM.

Compound `COc1ccc([C@@H]2C(C)=NO[C@@H]2c2cc(OC)c(OC)c(OC)c2)cc1O` has an AC50 [2] of 3.5 µM and an IC50 [10] of 2 µM.

Compound `COC1=NO[C@@H](c2ccc(OC)c(O)c2)[C@H]1c1cc(OC)c(OC)c(OC)c1` has an AC50 [2] of 0.3 µM, an Activity [15] of 80% and an AC50 [3] of 2 µM. For the same compound, the Activity [16] was 50%, the IC50 ([17]; Homo sapiens, HL60R) was 0.25 µM and the IC50 ([17]; hl60r) was 0.25 µM. For the same compound, the Activity [5] was 60%, the IC50 [18] was 0.5 µM and the CFU-GEMM [19] was 36%. The Activity [20] was 17%, the AC50 [8] was 0.4 µM and the Ratio [9] was 2.5. For the same compound, the IC50 [10] was 0.1 µM, the Activity [21] was 25% and the AC50 [13] was 0.75 µM.

In the case of `COC1=NO[C@H](c2cc(OC)c(OC)c(OC)c2)[C@@H]1c1ccc(OC)c(O)c1`, the AC50 [2] is reported as 0.5 µM, the Activity [15] is reported as 75% and the AC50 [3] is reported as 2 µM. The IC50 ([17]; hl60r) was 0.75 µM and 0.2 µM, the Activity [22] was 57% and the Activity [5] was 40%. The AC50 [23] was 2 µM, the IC50 [18] was 0.5 µM and the Activity [24] was 91.4%. The Activity [20] was 15%, the AC50 [8] was 0.4 µM and the Ratio [9] was 2.6. It also gave an IC50 [10] of 0.25 µM and a CFU-GEMM [14] of 34%.

In the case of `COc1ccc(-c2ncccc2-c2cc(OC)c(OC)c(OC)c2)cc1O`, the AC50 [2] is reported as 10 µM and the IC50 [10] is reported as 5 µM.

Compound `COc1ccc(C2CC(c3cc(OC)c(OC)c(OC)c3)=NO2)cc1O` (configuration not stated) has an AC50 [2] of 5.5 µM and an IC50 [10] of 3.2 µM.

`COc1ccc(-c2cc(Cl)cnc2-c2cc(OC)c(OC)c(OC)c2)cc1O` showed an AC50 [2] of 0.8 µM and an IC50 [10] of 0.5 µM.

In the case of `COc1ccc(-c2cc(-c3cc(OC)c(OC)c(OC)c3)no2)cc1O`, the AC50 [2] is reported as 4.5 µM and the IC50 [10] is reported as 3 µM.

`COc1ccc([C@H]2C(S(=O)(=O)c3ccccc3)=NO[C@@H]2c2cc(OC)c(OC)c(OC)c2)cc1O` gave an AC50 [2] of 25 µM and an IC50 [10] of 15 µM.

In the case of `COc1ccc(/C=C\c2cc(OC)c(OC)c(OC)c2)cc1O` [COMBRETASTATIN A4], the Activity [25] is reported as 88%, the Ratio [9] is reported as 2.4 and the CFU-GEMM [14] is reported as 37%.
